Experimental data taken from ChEMBL document CHEMBL1221232, “Synthesis and biological activity of 4''-O-acyl derivatives of 14- and 15-membered macrolides linked to omega-quinolone-carboxylic unit” (Bioorg Med Chem, 2010).
In brackets after ≈: the same amount, converted by molar mass.

Columns and labels:
[1] = Oral bioavailability in Sprague-Dawley rat blood at 30 mg/kg; assay type: ADME, organism-based; settings: whole blood
Outline: (§1)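 Po/iv crossover study in male Sprague-Dawley rats. Target doses were 30 mg/kg po (fasted) and 5 mg/kg iv (fed). Compound was given as a solution in 1.0% DMSO and 20% (w/v) Encapsin, in saline for iv or water for po, pH 3.5–4.0. Blood was sampled at several timepoints up to 1800 min and hemolyzed 1:1 with water.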

Streptococcus pneumoniae [2] = assay: Antibacterial activity against inducible resistance to macrolide and constitutive resistance to lincosamide Streptococcus pneumoniae 134 GR M by broth microdilution method; assay type: functional
Outline: (§2)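 MIC by CLSI broth microdilution, except that the streptococcal medium used 5% horse serum in place of lysed blood. Streptococcal inocula came from Columbia agar with 5% sheep blood. The MIC is the lowest concentration inhibiting growth.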

Moraxella catarrhalis = assay: Antibacterial activity against Moraxella catarrhalis ATCC 23246 by broth microdilution method; assay type: functional
Outline: (§3)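 MIC by CLSI broth microdilution. Inocula from agar-grown cultures: chocolate agar for H. influenzae, Columbia agar with 5% sheep blood for M. catarrhalis, Mueller-Hinton agar for S. aureus. Read as minimum inhibitory concentration in µg/mL.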

Streptococcus pneumoniae [3] = assay: Antibacterial activity against efflux-mediated macrolide resistance Streptococcus pneumoniae Ci137 by broth microdilution method; assay type: functional; outline: as §2
Rattus norvegicus [4] = assay: Clearance in Sprague-Dawley rat blood as % of liver blood flow at 30 mg/kg, po and 5 mg/kg, iv; assay type: ADME, organism-based; settings: in vivo; outline: as §1
Streptococcus pneumoniae [5] = assay: Antibacterial activity against constitutive MLS-resistance Streptococcus pneumoniae 58 by broth microdilution method; assay type: functional; outline: as §2
[6] = Volume of distribution at steady state in Sprague-Dawley rat blood at 30 mg/kg, po and 5 mg/kg, iv; assay type: ADME, organism-based; settings: whole blood, read-out: Vdss; outline: as §1
Haemophilus influenzae = assay: Antibacterial activity against Haemophilus influenzae ATCC 49247 by broth microdilution method; assay type: functional; outline: as §3
Staphylococcus aureus [7] = assay: Antibacterial activity against erythromycin-sensitive Staphylococcus aureus ATCC 13709 by broth microdilution method; assay type: functional; outline: as §3
Streptococcus pyogenes [8] = assay: Antibacterial activity against efflux-mediated macrolide resistance Streptococcus pyogenes 2 by broth microdilution method; assay type: functional; outline: as §2
Streptococcus pyogenes [9] = assay: Antibacterial activity against macrolide, licosamide and streptogramin inducible-resistance Streptococcus pyogenes 11 by broth microdilution method; assay type: functional; outline: as §2
Staphylococcus aureus [10] = assay: Antibacterial activity against macrolide, licosamide and streptogramin inducible-resistance Staphylococcus aureus 90256 by broth microdilution method; assay type: functional
Outline: (§4)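 MIC by CLSI broth microdilution. Staphylococci were grown on Mueller-Hinton agar before testing. The MIC is the lowest concentration inhibiting growth.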

Streptococcus pyogenes [11] = assay: Antibacterial activity against constitutive MLS resistance Streptococcus pyogenes 166 GR-Micro by broth microdilution method; assay type: functional; outline: as §2
Staphylococcus aureus [12] = assay: Antibacterial activity against efflux-mediated macrolide resistance Staphylococcus aureus PK1 by broth microdilution method; assay type: functional; outline: as §4
Rattus norvegicus [13] = assay: Liver blood flow in Sprague-Dawley rat blood at 30 mg/kg, po and 5 mg/kg, iv; assay type: ADME, organism-based; settings: in vivo; outline: as §1

Structure (SMILES) | bioavailability [1] [%] | MIC (Streptococcus pneumoniae [2]) [µg/mL] | MIC (Moraxella catarrhalis) [µg/mL] | MIC (Streptococcus pneumoniae [3]) [µg/mL] | Fraction of Liver Blood Flow (Rattus norvegicus [4]) [%] | MIC (Streptococcus pneumoniae [5]) [µg/mL] | Vd [6] [L/kg] | MIC (Haemophilus influenzae) [µg/mL] | MIC50 (Haemophilus influenzae) [µg/mL] | MIC90 (Haemophilus influenzae) [µg/mL] | MIC (Staphylococcus aureus [7]) [µg/mL] | MIC (Streptococcus pyogenes [8]) [µg/mL] | MIC (Streptococcus pyogenes [9]) [µg/mL] | MIC (Staphylococcus aureus [10]) [µg/mL] | MIC (Streptococcus pyogenes [11]) [µg/mL] | MIC (Staphylococcus aureus [12]) [µg/mL] | LBF (Rattus norvegicus [13]) [%]
CC[C@H]1OC(=O)[C@H](C)[C@@H](O[C@H]2C[C@@](C)(OC)[C@@H](OC(=O)CCOCCOCCCc3ccc4c(c3)c(=O)c(C(=O)O)cn4CC)[C@H](C)O2)[C@H](C)[C@@H](O[C@@H]2O[C@H](C)C[C@H](N(C)C)[C@H]2O)[C@](C)(O)C[C@@H](C)CN(C)[C@H](C)[C@@H](O)[C@]1(C)O | 22 | 0.25 (≈ 0.223 µM) | ≤ 0.125 | ≤ 0.125 | 35 | ≤ 0.125 | 10.4 | 1 (≈ 0.891 µM) | 1 (≈ 0.891 µM) | 2 (≈ 1.78 µM) | ≤ 0.125 | ≤ 0.125 | ≤ 0.125 | 0.25 (≈ 0.223 µM) | ≤ 0.125 | 0.25 (≈ 0.223 µM) | 
CC[C@H]1OC(=O)[C@H](C)[C@@H](O[C@H]2C[C@@](C)(OC)[C@@H](OC(=O)CCOCCOCCCc3ccc4c(c3)c(=O)c(C(=O)O)cn4C3CC3)[C@H](C)O2)[C@H](C)[C@@H](O[C@@H]2O[C@H](C)C[C@H](N(C)C)[C@H]2O)[C@](C)(O)C[C@@H](C)CN(C)[C@H](C)[C@@H](O)[C@]1(C)O | 16 | 0.25 (≈ 0.22 µM) | 0.5 (≈ 0.441 µM) | ≤ 0.125 |  | ≤ 0.125 | 10.5 | 2 (≈ 1.76 µM) | 1 (≈ 0.882 µM) | 2 (≈ 1.76 µM) | ≤ 0.125 | ≤ 0.125 | ≤ 0.125 | ≤ 0.125 | 0.5 (≈ 0.441 µM) | ≤ 0.125 | 43
CCCn1cc(C(=O)O)c(=O)c2cc(CCCOCCOCCC(=O)O[C@H]3[C@H](C)O[C@@H](O[C@H]4[C@H](C)[C@@H](O[C@@H]5O[C@H](C)C[C@H](N(C)C)[C@H]5O)[C@](C)(O)C[C@@H](C)CN(C)[C@H](C)[C@@H](O)[C@](C)(O)[C@@H](CC)OC(=O)[C@@H]4C)C[C@@]3(C)OC)ccc21 |  | ≤ 0.125 | 0.5 (≈ 0.44 µM) | ≤ 0.125 |  | ≤ 0.125 |  | 1 (≈ 0.88 µM) | 1 (≈ 0.88 µM) | 2 (≈ 1.76 µM) | ≤ 0.125 | ≤ 0.125 | ≤ 0.125 | ≤ 0.125 | 0.25 (≈ 0.22 µM) | ≤ 0.125 | 
CC[C@H]1OC(=O)[C@H](C)[C@@H](O[C@@H]2O[C@@H](C)C[C@](C)(OC)[C@H]2OC(=O)CCOCCOCCCc2ccc3c(c2)c(=O)c(C(=O)O)cn3CC)[C@H](C)[C@@H](O[C@@H]2O[C@H](C)C[C@H](N(C)C)[C@H]2O)[C@](C)(OC)C[C@@H](C)C(=O)[C@H](C)[C@H]2N(C)C(=O)O[C@]12C |  | ≤ 0.125 | ≤ 0.125 | ≤ 0.125 |  | ≤ 0.125 |  | 1 (≈ 0.862 µM) |  |  | ≤ 0.125 | ≤ 0.125 | ≤ 0.125 | 0.25 (≈ 0.215 µM) | ≤ 0.125 | 0.5 (≈ 0.431 µM) | 
CC[C@H]1OC(=O)[C@H](C)[C@@H](O[C@@H]2O[C@@H](C)C[C@](C)(OC)[C@H]2OC(=O)CCOCCOCCCc2ccc3c(c2)c(=O)c(C(=O)O)cn3CC)[C@H](C)[C@@H](O[C@@H]2O[C@H](C)C[C@H](N(C)C)[C@H]2O)[C@](C)(O)C[C@@H](C)/C(=N\OCOCCOC)[C@H](C)[C@@H](O)[C@]1(C)O |  | 0.5 (≈ 0.413 µM) | 1 (≈ 0.826 µM) | ≤ 0.125 |  | 1 (≈ 0.826 µM) |  | 4 (≈ 3.3 µM) |  |  | 0.5 (≈ 0.413 µM) | ≤ 0.125 | ≤ 0.125 | 8 (≈ 6.61 µM) | 1 (≈ 0.826 µM) | 1 (≈ 0.826 µM) | 
CC[C@H]1OC(=O)[C@H](C)[C@@H](O[C@@H]2O[C@@H](C)C[C@](C)(OC)[C@H]2OC(=O)CCOCCOCCCc2ccc3c(c2)c(=O)c(C(=O)O)cn3CC)[C@H](C)[C@@H](O[C@@H]2O[C@H](C)C[C@H](N(C)C)[C@H]2O)[C@](C)(OC)C[C@@H](C)C(=O)[C@H](C)[C@H]2NC(=O)O[C@@]21C |  | ≤ 0.125 | 1 (≈ 0.872 µM) | ≤ 0.125 |  | ≤ 0.125 |  | 1 (≈ 0.872 µM) | 2 (≈ 1.74 µM) | 4 (≈ 3.49 µM) | ≤ 0.125 | ≤ 0.125 | ≤ 0.125 | ≤ 0.125 | ≤ 0.125 | ≤ 0.125 | 
CC[C@H]1OC(=O)[C@H](C)[C@@H](O[C@H]2C[C@@](C)(OC)[C@@H](O)[C@H](C)O2)[C@H](C)[C@@H](O[C@@H]2O[C@H](C)C[C@H](N(C)C)[C@H]2O)[C@](C)(O)C[C@@H](C)CN(C)[C@H](C)[C@@H](O)[C@]1(C)O [AZITHROMYCIN] |  | > 64 | ≤ 0.125 | 8 (≈ 10.7 µM) |  | > 64 |  | 1 (≈ 1.34 µM) | 1 (≈ 1.34 µM) | 2 (≈ 2.67 µM) | 0.5 (≈ 0.668 µM) | 8 (≈ 10.7 µM) | > 64 | > 64 | > 64 | > 64 | 
CC[C@H]1OC(=O)[C@H](C)C(=O)[C@H](C)[C@@H](O[C@@H]2O[C@H](C)C[C@H](N(C)C)[C@H]2O)[C@](C)(OC)C[C@@H](C)C(=O)[C@H](C)[C@H]2N(CCCCn3cnc(-c4cccnc4)c3)C(=O)O[C@]12C [TELITHROMYCIN] |  | 0.25 (≈ 0.308 µM) | ≤ 0.125 | 0.25 (≈ 0.308 µM) |  | 0.25 (≈ 0.308 µM) |  | 2 (≈ 2.46 µM) |  |  | ≤ 0.125 | 0.5 (≈ 0.616 µM) | ≤ 0.125 | ≤ 0.125 | 16 (≈ 19.7 µM) | ≤ 0.125 | 
